An excerpt weighted towards active compounds, which were near 3.3% of everything screened.
E-sel inducer – E-selectin induction on HUVECs; P16581; HUVEC E-selectin immunofluorescence imaging; normalized: neutral wells 0, TNF-alpha wells 100; activation, % at 7.58 µM; 260,000 compounds, 0.37% hits;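 active means mean E-selectin-positive cell signal at least 10% of the positive control, reached in at least 60% of replicates, without over 20% cell loss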
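Read-out basis: % PE-positive cells; Test system: HUVEC primary endothelial cells; Technique: immunofluorescence imaging; Dosing: single-point compound dose.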
DENV2 CPE rescue – protects cells from dengue virus 2 cytopathic effect. DENV2-infected cells, cytopathic effect rescue, plate reader. CPE inhibition, % at 9.99 µM. 350,000 compounds, 1.7% hits. AID 651640; in the data active means CPE inhibition above about 20%, passing the limit was not always enough; tested in BHK-21 cells
Statin myotox sup – suppression of simvastatin myotoxicity; rescue of ATP level, % at 7.49 µM; AID 602340; 330,000 compounds, 0.78% hits; C2C12 myotubes + simvastatin, ATP luminescence, 48 h; scaled: DMSO 0, geranylgeraniol control 100;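 active means mean ATP rescue above about 67%, or every replicate alone reaching that limit, limit read from the data, passing the limit was not always enough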;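 further: myotubes were challenged with 10 µM simvastatin during compound exposure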
FGF22 binding – binders of recombinant human FGF22 by thermal shift. Q9HCT0. SYPRO orange fluorescence; percent of sucrose octasulfate shift, DMSO zero. activity (Tm shift, normalised), % at 9.99 µM. 340,000 compounds, 1.5% hits. AID 651658;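 active means mean Tm shift, scaled 0 neutral to 100 positive control, at about 1.3% or above, every replicate too, limit read from the data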
Target sequence (Q9HCT0 whole entry, looked up): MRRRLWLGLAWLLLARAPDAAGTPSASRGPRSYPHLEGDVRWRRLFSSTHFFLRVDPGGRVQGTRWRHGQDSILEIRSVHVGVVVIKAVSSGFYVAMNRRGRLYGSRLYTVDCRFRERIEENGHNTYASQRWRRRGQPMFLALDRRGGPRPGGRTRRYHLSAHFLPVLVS
PglD DTNB – inhibitors of Campylobacter jejuni PglD acetyltransferase. inhibition, % at 12.5 µM. AID 602405. purified PglD enzyme, DTNB colorimetric CoA detection. 360,000 compounds, 0.098% hits; in the data active means inhibition above about 16%, passing the limit was not always enough
Xi reactivation – activators of X-chromosome reactivation in mouse fibroblasts; XiGFP mouse fibroblasts, % GFP-positive cells imaging, 3 d; cells co-treated with 5-aza-dC sensitizer; scaled so ellipticine positive control = 100%; activation, % at 7.58 µM; 360,000 compounds, 0.055% hits; AID 743238;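 active means mean normalized replicate activation at least 10% and every replicate at or above 10%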
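Material: XiGFP fibroblasts, SV40-immortalized; Buffer or medium: DMEM containing 5-aza-dC; Compound dosing: single point; Times: 3 days compound exposure.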
A number is an active result; 0 = inactive; ? = inconclusive; - = no result given.

SMILES	E-sel inducer	DENV2 CPE rescue	Statin myotox sup	FGF22 binding	PglD DTNB	Xi reactivation
COc1cc(/C=C2\SC(N)=NC2=O)ccc1OCC(=O)Nc1ccc(C)cc1	-	-	-	-	-	0
COc1ccc2c3c([nH]c2c1)[C@@H](CO)N(C(=O)c1cccnc1)CC31CCN(Cc2cccnc2)CC1	0	0	-	0	-	0
COCC(=O)N(C)C[C@@H]1Oc2ncc(-c3ccccc3OC)cc2C(=O)N([C@@H](C)CO)C[C@H]1C	0	0	0	0	0	0
O=C(C[C@@H]1CC[C@H]2[C@@H](COC[C@@H](O)CN2S(=O)(=O)c2ccc(Cl)cc2)O1)NCCN1CCCC1	0	23.1	0	0	0	0
O=C(c1ccccc1)N1CC2(C1)[C@H](c1ccccc1)[C@@H](CO)N2C(=O)CC1CC1	0	25.5	-	0	-	0
CN1c2ccc(C3=CCCCC3)cc2[C@@H]2[C@@H](CCN2S(=O)(=O)c2ccccc2)[C@@H]1CO	0	?	0	0	0	0
Cc1ccc(S(=O)(=O)N2c3ccccc3CC2C)cc1 (stereo not given)	-	0	-	-	-	0
C[C@H](CO)N1C[C@H](C)[C@H](CN(C)Cc2ccc(C(F)(F)F)cc2)Oc2ccc(NC(=O)Cc3cn(C)c4ccccc34)cc2CC1=O	228	0	0	0	0	0
COc1ccccc1NC(=O)CN1C(=O)CCS(=O)(=O)c2ccccc21	-	-	125	-	0	-
Cc1ccc(S(=O)(=O)Nc2ccc3c(c2)C(=O)N([C@H](C)CO)C[C@H](C)[C@H](CN(C)C(=O)Nc2ccccc2)OCCCC[C@H](C)O3)cc1	0	0	-	0	0	0
Cc1ccc(S(=O)(=O)N(C)C[C@@H]2OCCCC[C@@H](C)Oc3ccc(NS(=O)(=O)c4cccs4)cc3C(=O)N([C@@H](C)CO)C[C@@H]2C)cc1	0	0	-	0	0	0
CCOC(=O)N1CCN(C(=S)Nc2cc(S(=O)(=O)N3CCOCC3)ccc2Cl)CC1	0	0	0	45.4	0	0
C[C@@H]1CN([C@@H](C)CO)C(=O)Cc2cc(NC(=O)C3CCCCC3)ccc2O[C@H]1CN(C)Cc1ccc(C(F)(F)F)cc1	0	0	0	0	0	0
C[C@@H]1CN([C@@H](C)CO)S(=O)(=O)c2ccc(C#CC(C)(C)O)cc2O[C@H]1CN(C)C(=O)C1CCC1	0	-	-	0	0	0
C[C@H]1CN([C@@H](C)CO)C(=O)c2cccc(NC(=O)Nc3ccc(C(F)(F)F)cc3)c2O[C@@H]1CN(C)CC1CC1	0	31	0	0	0	0
CC(C)(C)Nc1nc(Oc2ccc(=O)n(-c3ccccc3)n2)nc(N2CCOCC2)n1	-	-	0	-	0	-
Cc1ccnc(NC(=O)c2ccc(Cl)c(NC(=O)C(C)Oc3ccccc3)c2)c1 (stereo not given)	-	0	0	43	-	0
COc1ccc(C(=O)CSc2nnc(CN3CCCC3)n2-c2ccc(F)cc2)c(OC)c1	-	0	-	44	-	0
O=C(c1cccc(F)c1)N1CC2(C1)[C@H](c1ccccc1)[C@@H](CO)N2C(=O)C1CC1	0	0	-	0	-	0
COc1ccc(-c2csc(C(C)(NC(C)=O)c3ccc(OC)cc3)n2)cc1 (stereo not given)	0	0	0	0	0	0
C[C@@H]1CN([C@H](C)CO)C(=O)c2cccc(NS(=O)(=O)c3cn(C)cn3)c2O[C@H]1CN(C)C(=O)Nc1ccc(F)cc1	410	71	0	0	0	0
COc1ccc(CN(C)C[C@@H]2OCCCC[C@@H](C)Oc3ccc(NC(=O)NC4CCCCC4)cc3C(=O)N([C@@H](C)CO)C[C@H]2C)cc1	0	0	-	0	0	0
CCC(=O)Nc1ccc2c(c1)OC[C@@H](C)N(C(=O)Nc1ccccc1F)C[C@@H](C)[C@H](OC)CN(C)C2=O	0	22	0	0	0	0
COc1ccc2c3c(n(C)c2c1)[C@H](CO)N(Cc1ccccc1OC)CC31CCN(CC2CCOCC2)CC1	0	0	-	0	-	0
C[C@@H]1CCCCO[C@@H](CN(C)C(=O)Nc2ccccc2)[C@H](C)CN([C@@H](C)CO)C(=O)c2cc(NC(=O)c3ccccc3)ccc2O1	-	0	-	0	0	0
CN(C)C1=NC[C@H](Cc2ccccc2)N1CC1CCCCCC1	0	0	97	0	0	0
CCc1ccc(NC(=O)C(C)OC(=O)Cn2[nH]c(=O)c3ccccc3c2=O)cc1 (stereo not given)	0	59.7	0	0	0	0
O=C(O)C[C@@H]1C[C@@H]2c3cc(NC(=O)CC4CC4)ccc3O[C@@H]2[C@H](CO)O1	0	30	0	0	0	0
